Test results taken from ChEMBL document CHEMBL1121685, “Development of new mitomycin C and porfiromycin analogues” (J Med Chem, 1981).

Experiments:
Mus musculus [1] = test: Minimum effective dose that show activity against P-388 murine leukemia cells in CDF1 female mice, after intraperitoneal administration (optimal dose is 6.4 mg/kg); assay type: functional; conditions: P388, ip, read-out: MED
Procedure, shortened: (§1)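 10⁶ P-388 ascites cells implanted ip in CDF₁ female mice. Six mice per dose, 10 saline-injected controls, and a concurrent mitomycin C reference group. %T/C = median survival time of treated/control × 100. MED is the lowest dose giving %T/C > 125. Therapeutic ratio = optimal dose/MED.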

Mus musculus [2] = test: Antitumor activity against P-388 murine leukemia cells in CDF1 female mice after intraperitoneal administration at the specified optimal dose of 6.4 mg/kg; assay type: functional
[3] = Therapeutic ratio is expressed as ratio of optimal dose and minimum effective dose; assay type: ADME; conditions: mouse; read-out: TR; procedure, shortened: as §1
Mus musculus [4] = test: Minimum effective dose that show activity against P-388 murine leukemia cells in CDF1 female mice, after intraperitoneal administration (optimal dose is 3.2 mg/kg); assay type: functional; conditions: P388, ip, read-out: MED; procedure, shortened: as §1
Mus musculus [5] = test: Antitumor activity against P-388 murine leukemia cells in CDF1 female mice after intraperitoneal administration at the specified optimal dose of 3.2 mg/kg; assay type: functional
Mus musculus [6] = test: Minimum effective dose that show activity against P-388 murine leukemia cells in CDF1 female mice, after intraperitoneal administration (optimal dose is 25.6 mg/kg); assay type: functional; conditions: P388, ip, read-out: MED; procedure, shortened: as §1
Mus musculus [7] = test: Antitumor activity against P-388 murine leukemia cells in CDF1 female mice after intraperitoneal administration at the specified optimal dose of 25.6 mg/kg; assay type: functional
Mus musculus [8] = test: Minimum effective dose that show activity against P-388 murine leukemia cells in CDF1 female mice, after intraperitoneal administration (optimal dose is 12.8 mg/kg); assay type: functional; conditions: P388, ip, read-out: MED; procedure, shortened: as §1
Mus musculus [9] = test: Antitumor activity against P-388 murine leukemia cells in CDF1 female mice after intraperitoneal administration at the specified optimal dose of 12.8 mg/kg; assay type: functional
Mus musculus [10] = organism: Mus musculus; test: Degree of leukopenia produced by compound is assessed form Percent change in white cells on days 5; assay type: functional
Procedure, shortened: (§2)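 BDG₁ male mice received a single ip dose on day 0. The dose series topped out at the LD₅₀ level, or at twice the optimal dose for some agents. Total white blood cell count was taken on days 3, 5 and 7 and expressed as % change from untreated controls. Significance was set at p ≤ 0.05 or p ≤ 0.01.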

Mus musculus [11] = organism: Mus musculus; test: Half-wave potential produced by the compound at their optimal dose; assay type: functional; parameters: unit not given here
Mus musculus [12] = test: Effect of compound on total white blood cell count in BDG1 male mice, after intraperitoneal administration at a dose of 12.8 mg/kg on day 3; assay type: functional; procedure, shortened: as §2
Mus musculus [13] = test: Effect of compound on total white blood cell count in BDG1 male mice, after intraperitoneal administration at a dose of 12.8 mg/kg on day 5; assay type: functional; procedure, shortened: as §2
Mus musculus [14] = test: Effect of compound on total white blood cell count in BDG1 male mice, after intraperitoneal administration at a dose 6.4 mg/kg on day 7; assay type: functional; procedure, shortened: as §2
Mus musculus [15] = test: Effect of compound on total white blood cell count in BDG1 male mice, after intraperitoneal administration at a dose of 25.6 mg/kg on day 3 (highest dose was twice the optimal dose); assay type: functional
Mus musculus [16] = test: Effect of compound on total white blood cell count in BDG1 male mice, after intraperitoneal administration at a dose of 6.4 mg/kg on day 5; assay type: functional
Procedure, shortened: (§3)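 Single ip dose given on day 0 to BDG₁ male mice. Total white blood cell count measured on days 3, 5 and 7, expressed as % change from control. Highest dose was at the LD₅₀, or at twice the optimal dose where so footnoted. Significance reported at p ≤ 0.05 and p ≤ 0.01. D marks death of one or more mice.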

Mus musculus [17] = test: Effect of compound on total white blood cell count in BDG1 male mice, after intraperitoneal administration at a dose of 6.4 mg/kg on day 3; assay type: functional; procedure, shortened: as §3
Mus musculus [18] = test: Effect of compound on total white blood cell count in BDG1 male mice, after intraperitoneal administration at a dose of 45 mg/kg on day 7; assay type: functional; procedure, shortened: as §3
Mus musculus [19] = test: Effect of compound on total white blood cell count in BDG1 male mice, after intraperitoneal administration at a dose of 33.8 mg/kg on day 3; assay type: functional
Procedure, shortened: (§4)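 Single ip dose given on day 0 to BDG1 male mice over a descending dose series. Total white blood cell count is expressed as % change from untreated control on days 3, 5 and 7. Significance is flagged at p ≤ 0.05 and p ≤ 0.01.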

Mus musculus [20] = test: Effect of compound on total white blood cell count in BDG1 male mice, after intraperitoneal administration at a dose of 33.8 mg/kg on day 5; assay type: functional; procedure, shortened: as §4
Mus musculus [21] = test: Effect of compound on total white blood cell count in BDG1 male mice, after intraperitoneal administration at a dose of 33.8 mg/kg on day 7; assay type: functional; procedure, shortened: as §4
Mus musculus [22] = test: Effect of compound on total white blood cell count in BDG1 male mice, after intraperitoneal administration at a dose of 45 mg/kg on day 3; assay type: functional; procedure, shortened: as §3
Mus musculus [23] = test: Effect of compound on total white blood cell count in BDG1 male mice, after intraperitoneal administration at a dose of 45 mg/kg on day 5; assay type: functional; procedure, shortened: as §3
Mus musculus [24] = test: Effect of compound on total white blood cell count in BDG1 male mice, after intraperitoneal administration at a dose of 25.3 mg/kg on day 3; assay type: functional; procedure, shortened: as §4
Mus musculus [25] = test: Effect of compound on total white blood cell count in BDG1 male mice, after intraperitoneal administration at a dose of 25.3 mg/kg on day 5; assay type: functional; procedure, shortened: as §4
Mus musculus [26] = test: Effect of compound on total white blood cell count in BDG1 male mice, after intraperitoneal administration at a dose of 25.3 mg/kg on day 7; assay type: functional; procedure, shortened: as §4
Mus musculus [27] = test: Number of tumored survivors, 45 days after administration of compound at a dose of 12 mg/kg/day in mice; assay type: functional
Mus musculus [28] = test: Number of tumored survivors, 45 days after administration of compound at a dose of 24 mg/kg/day in mice; assay type: functional
Mus musculus [29] = test: Activity of compound dose of 1.5 mg/kg/day against Murine B-16 Melanocarcinoma in mice; assay type: functional
Mus musculus [30] = test: Activity of compound dose of 12 mg/kg/day against Murine B-16 Melanocarcinoma in mice; assay type: functional
Mus musculus [31] = test: Activity of compound dose of 24 mg/kg/day against Murine B-16 Melanocarcinoma in mice; assay type: functional
Mus musculus [32] = test: Activity of compound dose of 3 mg/kg/day against Murine B-16 Melanocarcinoma in mice; assay type: functional
Mus musculus [33] = test: Activity of compound dose of 6 mg/kg/day against Murine B-16 Melanocarcinoma in mice; assay type: functional
Mus musculus [34] = test: Number of cured survivors, 45 days after administration of compound at a dose of 12 mg/kg/day in mice; assay type: functional
Mus musculus [35] = test: Number of cured survivors, 45 days after administration of compound at a dose of 24 mg/kg/day in mice; assay type: functional
Mus musculus [36] = test: Effect of compound on total white blood cell count in BDG1 male mice, after intraperitoneal administration at a dose of 90.5 mg/kg on day 3; assay type: functional
Mus musculus [37] = test: Effect of compound on total white blood cell count in BDG1 male mice, after intraperitoneal administration at a dose of 90.5 mg/kg on day 5; assay type: functional
Mus musculus [38] = test: Effect of compound on total white blood cell count in BDG1 male mice, after intraperitoneal administration at a dose of 67.9 mg/kg on day 3; assay type: functional; procedure, shortened: as §3

| SMILES | selectivity ratio [3] | minimal effective dose (Mus musculus [6]) [mg/kg] | T/C (Mus musculus [7]) [%] | minimal effective dose (Mus musculus [8]) [mg/kg] | T/C (Mus musculus [9]) [%] | other results |
| --- | --- | --- | --- | --- | --- | --- |
| COC12[C@@H]3N[C@@H]3CN1C1=C(C(=O)C(NCC(N)=O)=C(C)C1=O)[C@@H]2COC(N)=O (stereo not given in full) | 16 |  |  |  |  | minimal effective dose (Mus musculus [1]): 0.4 mg/kg; T/C (Mus musculus [2]): 217% |
| COC1=C(C)C(=O)C2=C(C1=O)[C@H](COC(N)=O)C1(OC)[C@H]3[C@@H](CN21)N3C (stereo not given in full) | 8 |  |  |  |  | minimal effective dose (Mus musculus [4]): 0.4 mg/kg; T/C (Mus musculus [5]): 180% |
| C=C(Cl)CNC1=C(C)C(=O)C2=C(C1=O)[C@H](COC(N)=O)C1(OC)[C@@H]3N[C@@H]3CN21 (stereo not given in full) | 8 | 3.2 | 178 |  |  |  |
| C#CCN(C)C1=C(C)C(=O)C2=C(C1=O)[C@H](COC(N)=O)C1(OC)[C@@H]3N[C@@H]3CN21 (stereo not given in full) | 16 |  |  | 0.8 | 210 |  |
| COC12[C@@H]3N[C@@H]3CN1C1=C(C(=O)C(NCc3cccnc3)=C(C)C1=O)[C@@H]2COC(N)=O (stereo not given in full) | 4 |  |  | 3.2 | 167 |  |
| COC12[C@@H]3N[C@@H]3CN1C1=C(C(=O)C(NCCc3ccccc3)=C(C)C1=O)[C@@H]2COC(N)=O (stereo not given in full) |  | 1.6 | 194 |  |  |  |
| C#CC(C)(C)NC1=C(C)C(=O)C2=C(C1=O)[C@H](COC(N)=O)C1(OC)[C@@H]3N[C@@H]3CN21 (stereo not given in full) | 16 | 1.6 | 178 |  |  |  |
| COC12[C@@H](COC(N)=O)c3c(O)c(N=C4C=CC(=O)C=C4)c(C)c(O)c3N1C[C@@H]1[C@H]2N1C (stereo not given in full) | 4 |  |  |  |  | minimal effective dose (Mus musculus [1]): 1.6 mg/kg; T/C (Mus musculus [2]): 137% |
| COC12[C@@H]3N[C@@H]3CN1C1=C(C(=O)C(NCCCO)=C(C)C1=O)[C@@H]2COC(N)=O (stereo not given in full) | 8 | 3.2 | 244 |  |  | Change (Mus musculus [10]): -43%; E1/2 (Mus musculus [11]): -0.42 |
| COC12[C@@H]3N[C@@H]3CN1C1=C(C(=O)C(NCc3ccc(S(N)(=O)=O)cc3)=C(C)C1=O)[C@@H]2COC(N)=O (stereo not given in full) | 4 | 6.4 | 150 |  |  |  |
| C=CCNC1=C(C)C(=O)C2=C(C1=O)[C@H](COC(N)=O)C1(OC)[C@H]3[C@@H](CN21)N3C (stereo not given in full) | 4 |  |  | 3.2 | 189 |  |
| COC(=O)CNC1=C(C)C(=O)C2=C(C1=O)[C@H](COC(N)=O)C1(OC)[C@@H]3N[C@@H]3CN21 (stereo not given in full) | 32 |  |  |  | 300 | Change (Mus musculus [12]): -55%; Change (Mus musculus [13]): -68%; Change (Mus musculus [14]): -21%; Change (Mus musculus [15]): -65%; Change (Mus musculus [16]): -55%; Change (Mus musculus [17]): -39% |
| COC12[C@@H]3N[C@@H]3CN1C1=C(C(=O)C(NCC3CCCO3)=C(C)C1=O)[C@@H]2COC(N)=O (stereo not given in full) | 64 | 0.4 | 289 |  |  | Change (Mus musculus [10]): -54%; E1/2 (Mus musculus [11]): -0.41; Change (Mus musculus [18]): -25%; Change (Mus musculus [19]): -58%; Change (Mus musculus [20]): -62%; Change (Mus musculus [21]): -13%; Change (Mus musculus [22]): -76%; Change (Mus musculus [23]): -72%; Change (Mus musculus [24]): -44%; Change (Mus musculus [25]): -54%; Change (Mus musculus [26]): -19%; Survivors (Mus musculus [27]): 1; Survivors (Mus musculus [28]): 3; T/C (Mus musculus [29]): 146%; T/C (Mus musculus [30]): 240%; T/C (Mus musculus [31]): 326%; T/C (Mus musculus [32]): 173%; T/C (Mus musculus [33]): 179%; Survivors (Mus musculus [34]): 1; Survivors (Mus musculus [35]): 4 |
| COC12[C@@H](COC(N)=O)C3=C(C(=O)C(C)=C(NC4CC4)C3=O)N1C[C@@H]1[C@H]2N1C (stereo not given in full) | 2 |  |  |  | 167 |  |
| COC12[C@@H](COC(N)=O)C3=C(C(=O)C(C)=C(NCc4ccco4)C3=O)N1C[C@@H]1[C@H]2N1C (stereo not given in full) | 16 | 1.6 | 261 |  |  |  |
| COC12[C@@H](COC(N)=O)C3=C(C(=O)C(C)=C(NCCCO)C3=O)N1C[C@@H]1[C@H]2N1C (stereo not given in full) | 16 | 1.6 | 239 |  |  | Change (Mus musculus [36]): -78%; Change (Mus musculus [37]): -72%; Change (Mus musculus [38]): -85% |
| COC12[C@@H]3N[C@@H]3CN1C1=C(C(=O)C(NCc3ccccc3)=C(C)C1=O)[C@@H]2COC(N)=O (stereo not given in full) | 8 |  |  | 1.6 | 188 |  |
| COC12[C@@H]3N[C@@H]3CN1C1=C(C(=O)C(NCCCCl)=C(C)C1=O)[C@@H]2COC(N)=O (stereo not given in full) | 2 |  |  | 6.4 | 140 |  |
| CO[C@@]12[C@H](COC(N)=O)C3=C(C(=O)C(C)=C(N)C3=O)N1C[C@H]1[C@@H]2N1C (stereo not given in full) [PORFIROMYCIN] | 16 |  |  | 0.8 | 225 |  |
